Shown are actives, neighbours in structure and some others; about 1.9% of the full set was active somewhere.
Rin1 Abl inh: inhibitors of Rin1-Abl protein binding, primary screen, biochemical, TR-FRET; hit rate 0.4% among 360,000; Tyrosine-protein kinase ABL1 (Homo sapiens) + Ras and Rab interactor 1 (Homo sapiens), …; inhibition, % at 7.35 µM; in the data active = inhibition above about 5%, passing the limit was not always enough
SR-BI uptake up: activators of SR-BI mediated DiI-HDL uptake, primary screen, ldlA[mSR-BI] CHO cells, DiI fluorescence. 3 h; 100 = double the neutral-control signal. activation, % at 12.5 µM. hit rate 0.096% among 320,000;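 active = mean replicate activation of at least 60% and every replicate at or above 60%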
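Test system: SR-BI-overexpressing, LDLR-lacking CHO cells. Measured by: DiI fluorescence, bottom read. Medium: Ham's F12 with 0.5% BSA, HEPES 25 mM, pH 7.4. Timing: 3 h uptake period with compound, 37 °C.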
SR-BI DiI inh: inhibitors of SR-BI mediated HDL lipid uptake, primary screen, ldlA[mSR-BI] cells, fluorescence, single point; Scavenger receptor class B member 1 (Mus musculus), Q61009; hit rate 0.96% among 320,000; inhibition, % at 12.5 µM; ldlA[mSR-BI] CHO cells, DiI-HDL uptake fluorescence, 3 h;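 active = mean replicate inhibition of at least 70% and a set share of replicates each scoring 70 or more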
Target sequence (Q61009 whole entry, looked up): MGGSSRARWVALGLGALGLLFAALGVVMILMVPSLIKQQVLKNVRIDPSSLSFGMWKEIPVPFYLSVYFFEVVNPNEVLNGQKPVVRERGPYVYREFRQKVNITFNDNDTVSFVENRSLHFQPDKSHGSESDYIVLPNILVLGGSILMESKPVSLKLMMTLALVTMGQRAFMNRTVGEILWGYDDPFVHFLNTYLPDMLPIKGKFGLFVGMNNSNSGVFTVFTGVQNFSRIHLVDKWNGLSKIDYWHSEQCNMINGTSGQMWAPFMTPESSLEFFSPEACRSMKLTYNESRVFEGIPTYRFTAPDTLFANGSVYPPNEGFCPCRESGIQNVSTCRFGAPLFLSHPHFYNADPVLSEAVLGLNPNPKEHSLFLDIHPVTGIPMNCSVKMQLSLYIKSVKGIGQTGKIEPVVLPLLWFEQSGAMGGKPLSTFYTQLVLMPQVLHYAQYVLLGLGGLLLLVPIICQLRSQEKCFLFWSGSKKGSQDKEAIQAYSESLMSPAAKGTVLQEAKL
GRK2 aptamer HTS: compounds blocking aptamer binding on GRK2 – biochemical, human GRK2, bead flow cytometry, HTS, primary screen; Beta-adrenergic receptor kinase 1 (Homo sapiens), P25098; FAM-aptamer displacement from GRK2; inhibition of aptamer binding, % at 10 µM; hit rate 0.59% among 330,000;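 active = inhibition of aptamer binding above 40%, roughly 3 SD of noise, on plates passing a quality check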;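 also: median bead fluorescence of bound FAM aptamer so fluorescent compounds give negative values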
Of the large screens only hits and unclear results are named; the others gave an inactive call.

CCCC(C)C(=O)Nc1nc(C)c(-c2csc(Nc3cc(Cl)ccc3C)n2)s1 (centres undefined)	SR-BI DiI inh 82
O=C(N/N=C/c1cn(-c2cccs2)nc1-c1ccccc1)c1ccccc1O	SR-BI DiI inh 86
CCN(CCCNC(=O)CCn1c(=O)[nH]c2ccccc2c1=O)c1cccc(C)c1	none
c1ccc(COc2ncnc3c2ncn3CCCNCC(c2ccccc2)c2ccccc2)cc1	none (no result: SR-BI uptake up, SR-BI DiI inh, GRK2 aptamer HTS)
C[C@@H]1CN([C@H](C)CO)C(=O)c2cc(NC(=O)Cc3cn(C)c4ccccc34)ccc2O[C@H]1CN(C)S(=O)(=O)c1ccc(F)cc1	SR-BI DiI inh 73
COc1ccc([N+](=O)[O-])cc1NC(=O)c1ccc(-n2nc(C)cc2C)cc1	SR-BI DiI inh 90
C[C@H](CO)N1C[C@H](C)[C@@H](CN(C)S(=O)(=O)c2cn(C)cn2)OCc2cnnn2CCCC1=O	none (no result: SR-BI uptake up, SR-BI DiI inh, GRK2 aptamer HTS)
C[C@H]1CN([C@@H](C)CO)C(=O)c2cc(NC(=O)NC3CCCCC3)ccc2O[C@H]1CN(C)C(=O)Nc1ccc(C(F)(F)F)cc1	SR-BI DiI inh 74
O=C(/C=C1\NC2(CCCC2)Cc2ccccc21)C(=O)N/N=C/c1ccccc1O	SR-BI DiI inh 114
Cc1ccc(C)c(C(=O)NCCN(C)C)c1	none
Cc1nn(-c2ccccc2)c(C)c1/C=N/NC(=O)c1cc(-c2ccc(Br)s2)[nH]n1	SR-BI DiI inh 70.5
CCn1c(CN2CCOCC2)nnc1SCC(=O)Nc1ccccc1C	none
FC(F)(F)c1ccccc1Cc1c(-c2cccc(Cl)c2)nc2ccc(Cl)cn12	none (no result: SR-BI uptake up, SR-BI DiI inh, GRK2 aptamer HTS)
O=C(c1ccc([N+](=O)[O-])cc1Cl)N1CCN(Cc2ccccc2)CC1	none (no result: SR-BI uptake up, SR-BI DiI inh, GRK2 aptamer HTS)
O=C(Nc1ccc2oc(=O)ccc2c1)c1ccc(-c2ccccc2[N+](=O)[O-])o1	SR-BI DiI inh 78
CCCCNC(=O)c1ccc(CS(=O)(=O)c2cccc(C(F)(F)F)c2)o1	none
C/C(=N\NC(=O)CNC(=O)C(c1ccccc1)c1ccccc1)c1ccccc1	none
CNc1nc(N/N=C/c2cc3c(cc2[N+](=O)[O-])OCO3)nc(Nc2ccccc2)n1	SR-BI DiI inh 87
CN1CCN(c2ccc([N+](=O)[O-])cc2C(=O)c2ccc(Br)cc2)CC1	none
COc1ccc(/C=C/C(=O)NC(=S)Nc2ccc(S(=O)(=O)N=C(N)N)cc2)cc1OC	SR-BI uptake up 286.0
O=C(Nc1ccccc1)c1cccc(NC(=O)c2ccco2)c1	none
O=C(NC(=S)NCc1ccco1)c1ccccc1[N+](=O)[O-]	none (no result: SR-BI uptake up)
COc1ccc(Br)cc1/C=N/NC(=O)c1ccc(OC)c(OC)c1	SR-BI DiI inh 92
Cc1ccc(NC(=O)c2ncn[nH]2)cc1	none
COc1ccccc1OCC(O)Cn1nc(C)cc1C (centres undefined)	none
CC(=O)Nc1cc(-c2ccccc2)cn2c(-c3cccc(C(C)=O)c3)cnc12	none (no result: SR-BI uptake up, SR-BI DiI inh, GRK2 aptamer HTS)
Cc1ccc(S(=O)(=O)N(C)C[C@H]2OCCCC[C@@H](C)Oc3ccc(NC(=O)Cc4ccccc4)cc3C(=O)N([C@H](C)CO)C[C@@H]2C)cc1	none (no result: SR-BI uptake up, SR-BI DiI inh, GRK2 aptamer HTS)
O=[N+]([O-])c1cc([N+](=O)[O-])c2c(=Nc3ccccc3)n(-c3ccccc3)n(O)c2c1	SR-BI DiI inh 75
CCCc1sc(N/N=C/c2ccccn2)nc1-c1ccc(Br)cc1	SR-BI DiI inh 72
c1ccc(Cc2nc3ccccc3s2)cc1	none (no result: GRK2 aptamer HTS)
Cc1cc(NC(=O)c2cncc(Br)c2)ccc1NC(=O)c1cc2ccccc2o1	SR-BI DiI inh 97
O=C(COC(=O)CNC(=O)c1ccccc1F)NC12CC3CC(CC(C3)C1)C2	none
O=C(Nc1ccccc1)c1cc(C2CCCCN2C(=O)c2cccs2)on1 (centres undefined)	none (no result: SR-BI uptake up, SR-BI DiI inh, GRK2 aptamer HTS)
Cc1ccc(C)c(Nc2cc(C)nc3ncnn23)c1	SR-BI uptake up 192
Cc1ccc(CC(=O)OC(C)C(=O)NC2CCCCC2C)cc1C (centres undefined)	none
COC(=O)[C@H](Cc1ccccc1)NC(=O)N1CCN(c2ccccc2)CC1	none
CC(C)OC(=O)C(C)(C)Oc1ccc(C(=O)c2ccc(Cl)cc2)cc1	SR-BI DiI inh 93
CCOC(=O)C1(C)CCCN1C(=O)c1cccc2ccccc12 (centres undefined)	none (no result: SR-BI uptake up, SR-BI DiI inh, GRK2 aptamer HTS)
c1ccc(Cn2ncc3c(N4CCN(c5ccccc5)CC4)ncnc32)cc1	none (no result: SR-BI uptake up, SR-BI DiI inh, GRK2 aptamer HTS)
Cc1nnc(SCc2ccccc2CSc2nnc(C)s2)s1	none
CC(=O)NC(c1ccc(F)c(F)c1)c1nc(-c2cccc(C(C)C)c2)cs1 (centres undefined)	none (no result: SR-BI uptake up, SR-BI DiI inh, GRK2 aptamer HTS)
COC(=O)c1c(-c2ccsc2)sc2ccc(-c3cc(OC)c(OC)c(OC)c3)cc12	SR-BI DiI inh 74.8
O=C(Nc1cccc(Cl)c1)c1csc([C@H]2C[C@H](O)[C@@H](CO)O2)n1	none (no result: SR-BI uptake up, SR-BI DiI inh, GRK2 aptamer HTS)
CCOC(=O)C(C#N)(Cc1ccc2ccccc2n1)Cc1ccc2ccccc2n1	none (no result: GRK2 aptamer HTS)
O=C(Nc1nnc([C@@H]2C[C@H](O)[C@@H](CO)O2)s1)Nc1ccccc1Oc1ccccc1	none (no result: SR-BI uptake up, SR-BI DiI inh, GRK2 aptamer HTS)
COc1cc(NC(=O)c2cccc([N+](=O)[O-])c2)ccc1NC(=O)c1ccco1	SR-BI DiI inh 89
CC1=NN(c2nc(-c3ccc(C)cc3)cs2)C(=O)C1N=Nc1ccc(C(N)=O)cc1 (centres undefined)	SR-BI DiI inh 81
O=C(O)c1ccc(S(=O)(=O)NCC2CCCCC2)cc1	none
COc1cc(NC(=O)c2ccc(OCc3c(C)noc3C)c(OC)c2)cc(OC)c1	SR-BI DiI inh 86
COC(=O)c1cccc(NC(=O)Nc2ccccc2OC)c1	SR-BI DiI inh 80.8
CC(C)Cc1nc2oc3c(=O)[nH]cnc3c2c2c1CCCC2	none
O=C(COc1ccc(Br)cc1)N(Cc1nnc(-c2ccccc2Cl)o1)C1CC1	none (no result: SR-BI uptake up, SR-BI DiI inh, GRK2 aptamer HTS)
CC(C(=O)N1CCOCC1)N1C(=O)c2ccccc2C1=O (centres undefined)	none
Cn1c(CNc2ccc(Cl)cc2)nc2ccccc21	none
COc1cc(NC(=O)c2ccc(Br)o2)ccc1NC(=O)c1ccccc1Cl	SR-BI DiI inh 83
CCCC(=O)Nc1ccc(C(=O)Nc2cccc(OC)c2)cc1	SR-BI DiI inh 74.4
O=c1oc(-c2ccc(O)c(O)c2)cc2cccc(O)c12	none
COc1cccc(-c2nn(C)c3sc(C(=O)Nc4ccc5c(c4)OCCO5)cc23)c1	SR-BI DiI inh 86.2
CCOC(=O)/C(=C/C=C1\Sc2cc(OCC)c(OCC)cc2N1CC)C(C)=O	SR-BI DiI inh 78
CC1C(=O)C(C)C(c2cc(Br)ccc2O)NC1c1cc(Br)ccc1O (centres undefined)	SR-BI DiI inh 82.6 (no result: GRK2 aptamer HTS)
CCOc1ccc(OCCC(=O)OCC(=O)N2CCN(S(=O)(=O)c3ccc(C)cc3C)CC2)cc1	none (no result: GRK2 aptamer HTS)
CN(C)CCNc1ncnc2c1ncn2[C@H]1CN(Cc2ccncc2)C[C@@H](CO)O1	none (no result: SR-BI uptake up, SR-BI DiI inh, GRK2 aptamer HTS)
N#C/C(C(=O)N1CCCCC1)=C1/N=C(N)c2ccccc21	GRK2 aptamer HTS 100.0
CNC(=O)CSc1nnc(-c2cccnc2)n1-c1ccc(C)cc1	none
CC1CN(CC(=O)NN=C(c2ccccc2)c2ccccc2)CC(C)O1 (centres undefined)	none
O=C(Nc1ccc([N+](=O)[O-])cn1)c1cc(-c2cccc(Cl)c2)nc2ccccc12	SR-BI DiI inh 77
COc1ccccc1-n1cnc2c(c1=O)c1nc3ccccc3nc1n2-c1ccc(C)cc1	none
CCCNC(=S)N1CCN(c2nc(C)nc3sc4c(c23)CCCC4)CC1	SR-BI DiI inh 73

Source: PubChem BioAssay
